# Measurements from different studies.
# Protocols differ between the studies behind these lines.
# Observed: cell growth or viability
Structure (SMILES),cell line,assay,setting,IC50 [µM]
COc1cc(C(=O)c2nc(-c3cccc4c3ccn4C)c[nH]2)cc(OC)c1OC,PC-3,MTS,72 h,0.0127
CC[C@H](C)[C@H](NC(=O)[C@H](CCCCN)NC(=O)[C@H](CCCCN)NC(=O)[C@H](CC(C)C)NC(=O)[C@H](CC(C)C)NC(=O)[C@H](CCCCN)NC(=O)[C@H](CCCCN)NC(=O)[C@H](CC(C)C)NC(=O)[C@H](CCCCN)NC(=O)[C@H](CCCCN)NC(=O)[C@@H](N)CC(C)C)C(=O)N[C@@H](CCCCN)C(=O)N[C@@H](CCCNC(=N)N)C(N)=O,A549,MTT,24 h,> 500
N.N.[Cl][Pt][Cl],MEG-01,ATP luminescence,72 h,5.17
CC[C@H](C)[C@H](NC(=O)[C@H](CCCNC(=N)N)NC(=O)[C@H](CCCNC(=N)N)NC(=O)[C@H](CCCCN)NC(=O)[C@H](CCCNC(=N)N)NC(=O)[C@H](CCCNC(=N)N)NC(=O)[C@H](CCCNC(=N)N)NC(=O)[C@H](CC(C)C)NC(=O)[C@H](CCCNC(=N)N)NC(=O)CNC(=O)[C@H](CCSC)NC(=O)[C@@H](N)CCSC)C(=O)N[C@@H](CCCCN)C(N)=O,A549,MTT,24 h,> 500
CC[C@@]1(O)C(=O)OCc2c1cc1n(c2=O)Cc2cc3ccccc3nc2-1,U-251,SRB,48 h,0.064
COc1cc(C(=O)c2nc(-c3cccc4occc34)c[nH]2)cc(OC)c1OC,PC-3,MTS,72 h,0.0614
CC(C)C[C@H](NC(=O)[C@H](CCCCN)NC(=O)[C@H](Cc1c[nH]c2ccccc12)NC(=O)[C@H](Cc1c[nH]c2ccccc12)NC(=O)[C@H](CCCNC(=N)N)NC(=O)[C@H](Cc1c[nH]c2ccccc12)NC(=O)[C@H](Cc1c[nH]cn1)NC(=O)[C@@H](N)CCCNC(=N)N)C(=O)N[C@@H](Cc1c[nH]cn1)C(=O)N[C@@H](Cc1c[nH]c2ccccc12)C(=O)N[C@@H](CCCNC(=N)N)C(=O)N[C@@H](CCC(=O)O)C(=O)N[C@@H](Cc1c[nH]c2ccccc12)C(N)=O,A549,MTT,24 h,71
N.N.[Cl][Pt][Cl],NIH3T3,,96 h,6.78
N.N.[Cl][Pt][Cl],A549,MTT,48 h,15.8
COc1cc(C(=O)c2nc(-c3cccc4ncccc34)c[nH]2)cc(OC)c1OC,PC-3,MTS,72 h,> 1
CC[C@H](C)[C@H](NC(=O)[C@H](CCCNC(=N)N)NC(=O)CNC(=O)[C@H](CCCCN)NC(=O)[C@H](CCCNC(=N)N)NC(=O)[C@H](CCCNC(=N)N)NC(=O)[C@H](CC(C)C)NC(=O)[C@H](CCC(N)=O)NC(=O)CNC(=O)[C@H](CCCCN)NC(=O)[C@@H](N)CCSC)C(=O)N[C@@H](CCCNC(=N)N)C(N)=O,A549,MTT,24 h,> 500
O=[N+]([O-])c1ccc(NCCCCCCN=C=S)c2nonc12,PC-3,MTT,24 h,1
CC(=N)S,NIH3T3,,"96 h, 3D culture",332
S=P1(c2ccccc2)CCCCC1,PC-3,MTT,72 h,> 100
